C8 TRAIL sens: caspase-8 TRAIL sensitization; NB7+C8 cells + TRAIL, ATPlite viability luminescence; inhibition (viability loss, TRAIL sensitization), % at 10 µM; 1% of 360,000 active; AID 624354;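 active means compounds causing at least 50% loss of cell viability in the single-dose screen, relative to plate controls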
FLuc act counter: firefly luciferase counter-screen for stimulation assays. ATPlite luciferase biochemical, luminescence, 10 min; 0 = ATP-free wells, 1 = DMSO control. activation factor at 10 µM. 200,000 tested, under 10 active. AID 1027;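 active means luciferase activation factor, scaled between plate controls, of at least 2 with compound at 10 µM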
Target sequence (P08659 whole entry, looked up): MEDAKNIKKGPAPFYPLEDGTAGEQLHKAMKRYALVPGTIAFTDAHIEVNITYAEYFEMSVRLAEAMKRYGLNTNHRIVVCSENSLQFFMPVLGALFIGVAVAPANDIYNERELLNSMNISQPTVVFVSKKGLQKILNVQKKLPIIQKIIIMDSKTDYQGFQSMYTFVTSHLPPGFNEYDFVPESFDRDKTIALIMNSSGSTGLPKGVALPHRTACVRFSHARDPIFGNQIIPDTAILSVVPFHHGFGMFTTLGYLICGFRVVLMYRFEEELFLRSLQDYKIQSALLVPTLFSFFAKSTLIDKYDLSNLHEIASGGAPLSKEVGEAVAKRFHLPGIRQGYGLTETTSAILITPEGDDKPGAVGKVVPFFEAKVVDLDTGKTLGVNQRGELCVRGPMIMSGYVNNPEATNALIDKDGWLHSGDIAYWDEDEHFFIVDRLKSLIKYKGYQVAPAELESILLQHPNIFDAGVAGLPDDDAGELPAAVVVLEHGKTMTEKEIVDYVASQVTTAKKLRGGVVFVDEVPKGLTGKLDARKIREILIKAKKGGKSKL
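Material: Luciferase/luciferin reagent mix | Doses: Test compounds dosed from 2 mM stocks in 100% DMSO | Timing: 10 min incubation after luciferase reagent addition, room temperature | Measured by: Luminescence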
FLuc inh counter: inhibits firefly luciferase, flagging false hits in luciferase inhibition screens. P08659. ATPLite firefly luciferase biochemical luminescence, 10 min. inhibition, % at 10 µM. 1.5% of 200,000 active. AID 1006;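 active means inhibition above about 50% when tested at 10 µM, limit read from the data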
PPC-1+TRAIL kill: compounds killing PPC-1 cancer cells with TRAIL present (potentiator screen, no TRAIL-free arm). PPC-1 cells + TRAIL, ATPLite viability luminescence. cell killing (% activity), % at 4 µM or 5 µM. 0.41% of 220,000 active;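 active means cell killing above 50% in the first pass at 4 µM, then a duplicate retest at 5 µM averaging 50% or more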;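 further: plate controls were cells with TRAIL plus DMSO for no effect and medium-only wells lacking cells for full effect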
PPC1 cytotox: kills PPC-1 cells; cytotoxicity, % at 5 µM; shares compounds with PPC-1+TRAIL kill; 50% of 1,200 active; PPC-1 viability, ATPlite luminescence, overnight;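 active means reconfirmed compounds whose average cytotoxicity reaches 50% or more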;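 further: 0% = DMSO-treated cells and 100% = wells holding medium but no cells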
* hit, by the source's call. Most compounds without a hit are left out; they make up all but 1.5% or so of the library.

CN1OC[C@@H]2CN(C(=O)C(C)(C)C)[C@H](c3ccc(-c4cc5ccccc5o4)cc3)C[C@@H]21 was read as C8 TRAIL sens 13.
COc1cc([N+](=O)[O-])ccc1N/C=C/C(=O)c1cccs1 was read as C8 TRAIL sens 89*, FLuc act counter 0.1, FLuc inh counter 93*, PPC-1+TRAIL kill 89* and PPC1 cytotox 90*.
Screening Cc1c(NC(=O)c2cc(-n3cnnc3)ccc2Cl)cccc1-c1nc2ccccc2s1 returned C8 TRAIL sens 78*, FLuc act counter 0.2, FLuc inh counter 79*, PPC-1+TRAIL kill 61* and PPC1 cytotox 58*.
For Cc1ccc(NC(=O)c2csc(-c3ccccc3)c2C)cc1 the results were C8 TRAIL sens 81*, FLuc act counter 0.1, FLuc inh counter 85*, PPC-1+TRAIL kill 80* and PPC1 cytotox 82*.
CC(C)n1c(CN(C)c2ccccc2)nc2ccccc21 was read as C8 TRAIL sens 9.
C#CCN(C[C@@H]1[C@@H](OC(=O)NCc2ccco2)[C@@H](OC(=O)NCc2ccco2)Cn2c(=O)ccc(=O)n21)S(=O)(=O)c1ccc(C)cc1 was read as C8 TRAIL sens 15.
For CSc1cccc(NC(=O)c2cnn3ccccc23)c1 the results were C8 TRAIL sens 4 and PPC-1+TRAIL kill 4.
Screening COc1ccccc1C1CCN(C(=O)C2CCCCC2)CC1 returned C8 TRAIL sens -4.
Cc1cccc(N=C/C(C(=O)C(F)(F)F)=C(\O)c2ccco2)c1 was read as C8 TRAIL sens -2, FLuc act counter 0.8, FLuc inh counter 24 and PPC-1+TRAIL kill 11.
Nc1c(C(=O)NCCN2CCOCC2)c2nc3ccccc3nc2n1CCc1ccccc1F was read as C8 TRAIL sens 16, FLuc act counter 1.1, FLuc inh counter -10, PPC-1+TRAIL kill -7 and PPC1 cytotox 17.
For Cc1ccc(-c2nc(-c3ccccn3)no2)cc1Cl the results were C8 TRAIL sens 87*, FLuc act counter 0, FLuc inh counter 95*, PPC-1+TRAIL kill 88* and PPC1 cytotox 88*.
O=C1Nc2ccc(S(=O)(=O)N3CCCC3C(=O)O)c3cccc1c23 (centres undefined) was read as C8 TRAIL sens -11, FLuc act counter 1, FLuc inh counter -4 and PPC-1+TRAIL kill -18.
Cc1cccc(/C(N)=N/OC(=O)N2CCOCC2)c1 was read as C8 TRAIL sens -12, FLuc act counter 0.8, FLuc inh counter 17 and PPC-1+TRAIL kill 23.
`COc1ccccc1C(=O)Nc1nnc(SCC(=O)NCc2ccco2)s1` gave C8 TRAIL sens 16.
Screening COc1ccc2[nH]c3c(c2c1)CCNC3=O returned C8 TRAIL sens -7.
`O=C(C[C@H]1C[C@H](C(=O)N2CCCCC2)[C@@]2(CCc3ccccc3)c3[nH]c4ccc(Cl)cc4c3CCN2C1=O)NCc1ccco1` gave C8 TRAIL sens 32.
Screening COc1ccc(N2CCN(C(=O)c3ccc(C)c(Cl)c3)CC2)cc1 returned C8 TRAIL sens 5, FLuc act counter 1, FLuc inh counter 0 and PPC-1+TRAIL kill 18.
Screening COC(=O)CN(c1cc(OC)ccc1OC)S(=O)(=O)c1ccc(OC)c(OC)c1 returned C8 TRAIL sens 10, FLuc act counter 1, FLuc inh counter -2 and PPC-1+TRAIL kill -6.
`CCCCCCCCCn1ccc(=N)cc1` gave C8 TRAIL sens 32, PPC-1+TRAIL kill -5 and PPC1 cytotox -9.
O=c1oc(/C=C/c2ccccc2)nc2sc3c(c12)CCC3 was read as C8 TRAIL sens 8, FLuc act counter 0.6, FLuc inh counter 42, PPC-1+TRAIL kill 8 and PPC1 cytotox -1.
Screening COC(=O)c1ccc(CN2CCC(CO)(Cc3cccc(OC)c3)CC2)cc1 returned C8 TRAIL sens -2, FLuc act counter 1.1 and FLuc inh counter -6.
Screening Cc1nc2cc(Nc3nnc(-c4ccccc4)c4ccccc34)ccc2n1C returned C8 TRAIL sens 75*, FLuc act counter 0.1, FLuc inh counter 92*, PPC-1+TRAIL kill 71* and PPC1 cytotox 70*.
`COc1ccc(-c2nc(NC(=O)c3ccco3)sc2C)cc1` gave C8 TRAIL sens 22.
Screening Oc1c(N=Nc2ccccn2)ccc2ccccc12 returned C8 TRAIL sens 74*, FLuc act counter 0.1, FLuc inh counter 91*, PPC-1+TRAIL kill 82* and PPC1 cytotox 80*.
Screening COc1ccc2[nH]c(C(=O)O)c(CCC(=O)O)c2c1 returned C8 TRAIL sens -9, FLuc act counter 1, FLuc inh counter 0, PPC-1+TRAIL kill 1 and PPC1 cytotox 14.
For C=CCn1c(C)cc(C(=O)Cn2nc(C(=O)O)c3ccccc3c2=O)c1C the results were C8 TRAIL sens 78*, FLuc act counter 0.1, FLuc inh counter 92*, PPC-1+TRAIL kill 47 and PPC1 cytotox 38.
O=C(Nc1nccs1)c1cc2c(s1)CCCCC2 was read as C8 TRAIL sens 90*, FLuc act counter 0.1, FLuc inh counter 94*, PPC-1+TRAIL kill 84* and PPC1 cytotox 78*.
`c1ccc2oc(C3=NNC(=NC4CC4)SC3)cc2c1` gave C8 TRAIL sens 34, FLuc act counter 0.2, FLuc inh counter 79* and PPC-1+TRAIL kill 15.
`CCN1CCN(Cc2ccc(NC(=O)c3cc(NC(=O)C(=O)c4c[nH]c5ccccc45)cc(OC)c3)cc2C(F)(F)F)CC1` gave C8 TRAIL sens 93*, PPC-1+TRAIL kill 17 and PPC1 cytotox 20.
Screening COc1ccc(C(=O)Nc2ccccc2C(=O)Nc2cccnc2)cc1 returned C8 TRAIL sens 53*.
O=C(N/N=C/c1ccc(OCC(=O)N2CCOCC2)cc1)c1ccccc1Cl was read as C8 TRAIL sens -10, FLuc act counter 1, FLuc inh counter 2 and PPC-1+TRAIL kill 28.
`CC(C)[C@@H](CO)NC(=O)c1ccc2c3n(nc2c1)-c1ccccc1CO3` gave C8 TRAIL sens 71*, PPC-1+TRAIL kill 71* and PPC1 cytotox 69*.
`Cc1cnc(NC(=O)c2cc3c(s2)CCCC3)s1` gave C8 TRAIL sens 92*, FLuc act counter 0.1, FLuc inh counter 93*, PPC-1+TRAIL kill 72* and PPC1 cytotox 70*.
Screening CCOc1ccc(Br)cc1C(=O)N/N=C/c1ccc([N+](=O)[O-])cc1 returned C8 TRAIL sens 1, FLuc act counter 1, FLuc inh counter -5 and PPC-1+TRAIL kill 28.
CN(C)c1ccc(C=Cc2nccc3ccccc23)cc1 was read as C8 TRAIL sens 20.
CCN(CC)C(=O)CN(c1ccc(F)c(Cl)c1)S(C)(=O)=O was read as C8 TRAIL sens -9, FLuc act counter 1.2, FLuc inh counter -17, PPC-1+TRAIL kill -1 and PPC1 cytotox 12.
Screening O=C(Nc1ccc2c(c1)OCO2)Nc1ccc2c(c1)OCO2 returned C8 TRAIL sens 23, FLuc act counter 0.6, FLuc inh counter 40, PPC-1+TRAIL kill 25 and PPC1 cytotox 13.

Screening results (PubChem BioAssay)
